Test results taken from ChEMBL document CHEMBL4049408, “Exploration of 2-((Pyridin-4-ylmethyl)amino)nicotinamide Derivatives as Potent Reversal Agents against P-Glycoprotein-Mediated Multidrug Resistance” (J Med Chem, 2017).

Columns and labels:
K562/A02 [1] = experiment: Cytotoxicity against human K562/A02 cells overexpressing P-gp after 48 hrs by MTT assay; format: functional, cell-based; settings: K562/A02, 48 h
Outline: (§1)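 MTT viability in parental K562 and P-gp-overexpressing K562/A02 cells. Compound alone at a concentration series gives the IC50. Mean ± SD of three independent tests.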

[2] = (§2) Cytotoxicity against human K562/A02 cells assessed as cell survival at 5 uM after 48 hrs by MTT assay relative to control; format: cell-based; settings: K562/A02 cells, read-out: Survival
Outline: (§3)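 MTT viability assay in P-gp-overexpressing, ADM-resistant K562/A02 cells, alongside parental K562. […] Values are mean ± SD of three independent tests.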

[3] = biological target: T1, ATP-dependent translocase ABCB1 (Homo sapiens, UniProt P08183); experiment: Inhibition of ABCB1 in human K562/A02 cells assessed as potentiation of adriamycin-mediated cytotoxicity by measuring reduction in ADR IC50 at 5 uM after 48 hrs by MTT assay relative to control; format: cell-based
T1 sequence (P08183 whole entry): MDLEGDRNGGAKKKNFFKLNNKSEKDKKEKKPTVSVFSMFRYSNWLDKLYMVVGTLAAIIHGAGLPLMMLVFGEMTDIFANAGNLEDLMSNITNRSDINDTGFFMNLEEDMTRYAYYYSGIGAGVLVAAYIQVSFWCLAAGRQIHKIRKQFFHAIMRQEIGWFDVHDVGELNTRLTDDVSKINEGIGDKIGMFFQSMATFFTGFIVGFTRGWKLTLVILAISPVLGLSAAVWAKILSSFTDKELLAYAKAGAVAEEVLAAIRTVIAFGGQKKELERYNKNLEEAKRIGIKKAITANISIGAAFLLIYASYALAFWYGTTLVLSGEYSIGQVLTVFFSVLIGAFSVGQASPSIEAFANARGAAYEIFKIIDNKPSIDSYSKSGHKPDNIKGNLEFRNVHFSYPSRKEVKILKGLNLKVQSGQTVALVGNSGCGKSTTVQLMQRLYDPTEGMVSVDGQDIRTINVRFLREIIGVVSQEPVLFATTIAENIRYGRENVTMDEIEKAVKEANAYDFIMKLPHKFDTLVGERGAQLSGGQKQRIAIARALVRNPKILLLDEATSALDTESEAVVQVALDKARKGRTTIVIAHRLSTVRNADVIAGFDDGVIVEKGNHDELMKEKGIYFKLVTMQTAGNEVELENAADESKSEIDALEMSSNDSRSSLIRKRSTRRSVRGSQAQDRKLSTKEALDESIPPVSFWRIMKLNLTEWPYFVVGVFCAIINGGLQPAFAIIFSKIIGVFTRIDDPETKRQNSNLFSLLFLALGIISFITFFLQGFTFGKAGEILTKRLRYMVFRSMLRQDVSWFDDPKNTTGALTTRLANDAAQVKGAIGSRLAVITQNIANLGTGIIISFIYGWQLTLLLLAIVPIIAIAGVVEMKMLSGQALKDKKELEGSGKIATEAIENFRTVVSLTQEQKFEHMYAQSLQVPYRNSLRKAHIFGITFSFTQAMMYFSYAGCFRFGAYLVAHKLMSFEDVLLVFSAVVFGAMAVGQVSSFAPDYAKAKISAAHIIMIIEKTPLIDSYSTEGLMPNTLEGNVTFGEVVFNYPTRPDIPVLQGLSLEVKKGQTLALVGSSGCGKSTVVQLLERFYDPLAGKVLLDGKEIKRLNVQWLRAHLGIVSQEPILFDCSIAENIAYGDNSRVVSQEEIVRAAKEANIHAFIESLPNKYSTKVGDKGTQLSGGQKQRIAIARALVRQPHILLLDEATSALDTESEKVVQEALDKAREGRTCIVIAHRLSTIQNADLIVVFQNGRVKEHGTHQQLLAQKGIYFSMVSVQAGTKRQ
Outline: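 K562/A02 cells exposed to a series of adriamycin concentrations with modulator at 5.0 µM; 0.1% DMSO as solvent control. IC50 read by MTT. Reversal fold = IC50 without inhibitor / IC50 with inhibitor. Mean ± SD of three independent tests.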

K562 [4] = experiment: Cytotoxicity against human K562 cells after 48 hrs by MTT assay; format: functional, cell-based; settings: K562, 48 h; outline: as §1
K562 [5] = experiment: Resistance index, ratio of IC50 for human K562/A02 cells to IC50 for human K562 cells; format: functional
Outline: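 Adriamycin IC50 measured by MTT in K562/A02 and in parental K562 cells. Fold resistance is the ratio of the resistant-line IC50 to the sensitive-line IC50. Mean ± SD of three independent tests.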

K562/A02 [6] = experiment: as §2; format: cell-based; settings: k562/a02, 48 h, 5 µM; outline: as §3
[7] = biological target: T1, ATP-dependent translocase ABCB1; experiment: Substrate activity at ABCB1 ATPase in human ABCB1 membrane fraction assessed as increase in ATPase activity at 50 uM preincubated with compound followed by addition of MgATP measured after 1 hr by luciferase reporter gene assay relative to control; format: cell membranes
[8] = biological target: T1, ATP-dependent translocase ABCB1; experiment: Inhibition of ABCB1 in human K562/A02 cells assessed as increase in intracellular Rh123 accumulation at 5 uM up to 90 mins by flow cytometry; format: cell-based; settings: 1.5 h
Outline: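 K562/A02 cells treated with 5.0 µM modulator; Rh123-associated mean fluorescence intensity read by flow cytometry at 5, 10, 25, 30, 60 and 90 min. Untreated cells as negative control. Mean ± SD of three experiments.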

[9] = Inhibition of CYP3A4 in rat liver microsomes assessed as 6beta-hydroxytestosterone formation using testosterone as substrate by reverse-phase HPLC analysis; format: ADME

## O=C(Nc1nc2ccccc2[nH]1)c1cccnc1NCc1ccncc1
K562/A02 [1]
  IC50: > 100 µM
[2]
  viability at 48 h, 5 µM: > 90%
[3]
  fold change (FC): 1.69
K562 [4]
  IC50: > 100 µM

## COc1cc(NC(=O)c2cccnc2NCc2ccncc2)cc(OC)c1OC
K562/A02 [1]
  IC50: > 100 µM
[2]
  viability at 48 h, 5 µM: > 90%
[3]
  fold change (FC): 3.51
K562 [4]
  IC50: > 100 µM

## COc1cccc2c1C(=O)c1c(O)c3c(c(O)c1C2=O)C[C@@](O)(C(=O)CO)C[C@@H]3O[C@H]1C[C@H](N)[C@H](O)[C@H](C)O1.Cl [DOXORUBICIN HYDROCHLORIDE]
K562/A02 [1]
  IC50: 54 to 56.8 µM
K562 [4]
  IC50: 0.51 to 0.58 µM
K562 [5]
  Ratio IC50: 105.8

## O=C(Nc1ccc(N2CCCCC2)cc1)c1cccnc1NCc1ccncc1
K562/A02 [1]
  IC50: > 100 µM
[2]
  viability at 48 h, 5 µM: > 90%
[3]
  fold change (FC): 5.21
K562 [4]
  IC50: > 100 µM

## O=C(Nc1ccc(F)c(Cl)c1)c1cccnc1NCc1ccncc1
K562/A02 [1]
  IC50: 27.9 µM
[2]
  viability at 48 h, 5 µM: > 90%
[3]
  fold change (FC): 6.6
K562 [4]
  IC50: 78.9 µM

## O=C(c1ccccc1)c1ccccc1NC(=O)c1cccnc1NCc1ccncc1
K562/A02 [1]
  IC50: > 100 µM
K562/A02 [6]
  Activity: Non-Toxic
[3]
  fold change (FC): 1.28
K562 [4]
  IC50: > 100 µM

## O=C(Nc1cccc2ccccc12)c1cccnc1NCc1ccncc1
K562/A02 [1]
  IC50: > 100 µM
[2]
  viability at 48 h, 5 µM: > 90%
[3]
  fold change (FC): 7.74
K562 [4]
  IC50: > 100 µM

## COc1ccc(CCN(C)CCCC(C#N)(c2ccc(OC)c(OC)c2)C(C)C)cc1OC (stereo unspecified)
K562/A02 [1]
  IC50: 31.3 to 33.6 µM
[7]
  fold change (FC): 2.56
K562 [4]
  IC50: 36.7 to 37.3 µM
[8]
  inhibition (INH): Active

## COc1cccc(-c2nnc(NC(=O)c3cccnc3NCc3ccncc3)s2)c1
K562/A02 [1]
  IC50: > 100 µM
[2]
  viability at 48 h, 5 µM: > 90%
[3]
  fold change (FC): 4.6
K562 [4]
  IC50: 39.5 µM

## O=C(Nc1ccc(-c2ccccc2)cc1)c1cccnc1NCc1ccncc1
K562/A02 [1]
  IC50: 27.9 µM
[2]
  viability at 48 h, 5 µM: > 90%
[3]
  fold change (FC): 12.69
K562 [4]
  IC50: 17 µM

## O=C(Nc1ccc(CCN2CCOCC2)cc1)c1cccnc1NCc1ccncc1
K562/A02 [1]
  IC50: > 100 µM
K562/A02 [6]
  Activity: Non-Toxic
[3]
  fold change (FC): 5.64
K562 [4]
  IC50: > 100 µM

## O=C(Nc1ccc(OC(F)(F)F)cc1)c1cccnc1NCc1ccncc1
K562/A02 [1]
  IC50: 28.7 µM
[2]
  viability at 48 h, 5 µM: > 90%
[3]
  fold change (FC): 8.42
K562 [4]
  IC50: 24.2 µM

## COc1cccc(NC(=O)c2cccnc2NCc2ccncc2)c1
K562/A02 [1]
  IC50: > 100 µM
[2]
  viability at 48 h, 5 µM: > 90%
[3]
  fold change (FC): 3.76
K562 [4]
  IC50: > 100 µM

## COc1ccc(NC(=O)c2cccnc2NCc2ccncc2)cc1Cl
K562/A02 [1]
  IC50: > 100 µM
[2]
  viability at 48 h, 5 µM: > 90%
[3]
  fold change (FC): 5.29
K562 [4]
  IC50: > 100 µM

## COc1cc2c(cc1OC)C(c1ccccc1)N(C(=O)c1cccnc1NCc1ccncc1)CC2 (stereo unspecified)
K562/A02 [1]
  IC50: > 100 µM
K562/A02 [6]
  Activity: Non-Toxic
[3]
  fold change (FC): 2.96
K562 [4]
  IC50: > 100 µM

## O=C(NC(c1ccccc1)c1ccccc1)c1cccnc1NCc1ccncc1
K562/A02 [1]
  IC50: > 100 µM
K562/A02 [6]
  Activity: Non-Toxic
[3]
  fold change (FC): 3.94
K562 [4]
  IC50: > 100 µM

## CN1CCN(CCc2ccc(NC(=O)c3cccnc3NCc3ccncc3)cc2)CC1
K562/A02 [1]
  IC50: > 100 µM
K562/A02 [6]
  Activity: Non-Toxic
[3]
  fold change (FC): 2.04
K562 [4]
  IC50: > 100 µM

## COc1cc2c(cc1OC)C(C(C)(C)C)N(C(=O)c1cccnc1NCc1ccncc1)CC2 (stereo unspecified)
K562/A02 [1]
  IC50: > 100 µM
K562/A02 [6]
  Activity: Non-Toxic
[3]
  fold change (FC): 2.66
K562 [4]
  IC50: > 100 µM

## O=C(NCc1ccncc1)c1cccnc1NCc1ccncc1
K562/A02 [1]
  IC50: > 100 µM
[2]
  viability at 48 h, 5 µM: > 90%
[3]
  fold change (FC): 7.92
K562 [4]
  IC50: > 100 µM

## Cc1cccc(Cl)c1NC(=O)c1cnc(NC(=O)c2cccnc2NCc2ccncc2)s1
K562/A02 [1]
  IC50: 86 µM
K562/A02 [6]
  Activity: Non-Toxic
[3]
  fold change (FC): 7.95
K562 [4]
  IC50: 57.7 µM

## COc1ccc(CCNC(=O)c2cccnc2NCc2ccncc2)cc1OC
K562/A02 [1]
  IC50: > 100 µM
[2]
  viability at 48 h, 5 µM: > 90%
[3]
  fold change (FC): 16.6
K562 [4]
  IC50: > 100 µM

## O=C(Nc1ccc2c(c1)Cc1ccccc1-2)c1cccnc1NCc1ccncc1
K562/A02 [1]
  IC50: > 100 µM
K562/A02 [6]
  Activity: Non-Toxic
[3]
  fold change (FC): 13.65
K562 [4]
  IC50: 70 µM

## COc1cc2c(cc1OC)C(Cc1cccc3ccccc13)N(C(=O)c1cccnc1NCc1ccncc1)CC2 (stereo unspecified)
K562/A02 [1]
  IC50: > 100 µM
K562/A02 [6]
  Activity: Non-Toxic
[3]
  fold change (FC): 2.51
K562 [4]
  IC50: > 100 µM

## O=C(NCCc1cccs1)c1cccnc1NCc1ccncc1
K562/A02 [1]
  IC50: > 100 µM
[2]
  viability at 48 h, 5 µM: > 90%
[3]
  fold change (FC): 1.37
K562 [4]
  IC50: > 100 µM

## CC(=O)N1CCN(c2ccc(OCC3COC(Cn4ccnc4)(c4ccc(Cl)cc4Cl)O3)cc2)CC1 (stereo unspecified) [KETOCONAZOLE]
[9]
  inhibition (INH): Dose-dependent effect

## CN1CCN(c2ccc(NC(=O)c3cccnc3NCc3ccncc3)cc2)CC1
K562/A02 [1]
  IC50: > 100 µM
[2]
  viability at 48 h, 5 µM: > 90%
[3]
  fold change (FC): 4.93
K562 [4]
  IC50: > 100 µM

## CC(C)(C)c1ccc(NC(=O)c2cccnc2NCc2ccncc2)cc1
K562/A02 [1]
  IC50: > 100 µM
[2]
  viability at 48 h, 5 µM: > 90%
[3]
  fold change (FC): 4.27
K562 [4]
  IC50: > 100 µM

## O=C(c1cccnc1NCc1ccncc1)N(Cc1ccccc1)Cc1ccccc1
K562/A02 [1]
  IC50: 82.2 µM
K562/A02 [6]
  Activity: Non-Toxic
[3]
  fold change (FC): 10.14
K562 [4]
  IC50: 76.4 µM

## O=C(Nc1ccc(N2CCOCC2)cc1)c1cccnc1NCc1ccncc1
K562/A02 [1]
  IC50: > 100 µM
[2]
  viability at 48 h, 5 µM: > 90%
[3]
  fold change (FC): 18.8
K562 [4]
  IC50: > 100 µM

## COc1cc2c(cc1OC)CN(C(=O)c1cccnc1NCc1ccncc1)CC2
K562/A02 [1]
  IC50: 85.7 µM
K562/A02 [6]
  Activity: Non-Toxic
[3]
  fold change (FC): 17.97
K562 [4]
  IC50: 72.5 µM

## O=C(NC1CCCc2ccccc21)c1cccnc1NCc1ccncc1 (stereo unspecified)
K562/A02 [1]
  IC50: > 100 µM
[2]
  viability at 48 h, 5 µM: > 90%
[3]
  fold change (FC): 4.24
K562 [4]
  IC50: 66.1 µM

## O=C(c1cccnc1NCc1ccncc1)N1CCC(N2CCCCC2)CC1
K562/A02 [1]
  IC50: > 100 µM
[2]
  viability at 48 h, 5 µM: > 90%
[3]
  fold change (FC): 1.2
K562 [4]
  IC50: 51.4 µM

## COc1ccc(C2c3cc(OC)c(OC)cc3CCN2C(=O)c2cccnc2NCc2ccncc2)cc1OC (stereo unspecified)
K562/A02 [1]
  IC50: > 100 µM
K562/A02 [6]
  Activity: Non-Toxic
[3]
  fold change (FC): 3.44
K562 [4]
  IC50: > 100 µM

## COc1cc2c(cc1OC)C(c1ccco1)N(C(=O)c1cccnc1NCc1ccncc1)CC2 (stereo unspecified)
K562/A02 [1]
  IC50: > 100 µM
K562/A02 [6]
  Activity: Non-Toxic
[3]
  fold change (FC): 1.52
K562 [4]
  IC50: > 100 µM

## COc1ccc(CN(C)C(=O)c2cccnc2NCc2ccncc2)cc1OC
K562/A02 [1]
  IC50: > 100 µM
[2]
  viability at 48 h, 5 µM: > 90%
[3]
  fold change (FC): 9.58
K562 [4]
  IC50: > 100 µM
